In ChEMBL document CHEMBL1938395, “New benzimidazole derivatives as antiplasmodial agents and plasmepsin inhibitors: synthesis and analysis of structure-activity relationships” (Bioorg Med Chem Lett, 2012):

Assays:
Plasmodium falciparum [1] = assay: Antiplasmodial activity against late ring stage Plasmodium falciparum HB3 assessed as [3H]hypoxanthine incorporation after 24 hrs by scintillation counting; format: functional, organism-based
In short: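 Late ring stage cultures at 0.5% parasitemia were exposed to a range of compound concentrations in hypoxanthine-free rich medium for 42 h. 0.5 µCi [3H]hypoxanthine was then added and incubation continued for 24 h. Cells were harvested on glass fiber paper and counted by scintillation. Percent inhibition of uptake versus concentration was fitted with a modified dose–response logistic equation for IC50.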

Plasmepsin II = Plasmepsin II (Plasmodium falciparum, UniProt P46925); assay: Inhibition of Plasmodium falciparum plasmepsin-2 using DABCYL-Glu-Arg-Nle-Phe-Leu-Ser-Phe-Pro-EDANS as substrate by FRET analysis
In short: (§1)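 Enzyme (plasmepsin II or cathepsin D) at 1.2 nM with 1.0 µM FRET substrate in 0.1 M sodium acetate pH 5.0, 10% glycerol, 0.01% Tween 20. Compounds were dissolved in DMSO and added before substrate, at 5.0% final DMSO. Fluorescence was read at excitation 336 nm and emission 490 nm. Triplicates.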

Cathepsin D = Cathepsin D (Homo sapiens, UniProt P07339); assay: Inhibition of human cathepsin D using DABCYL-Glu-Arg-Nle-Phe-Leu-Ser-Phe-Pro-EDANS as substrate by FRET analysis; in short: as §1
Plasmodium falciparum [2] = assay: Antiplasmodial activity against late ring stage Plasmodium falciparum HB3 after 1 hr by acridine orange staining-based flow cytometric analysis; format: functional, organism-based; conditions: HB3, 1 h

Sequence of Cathepsin D (P07339 65-162 limits assumed): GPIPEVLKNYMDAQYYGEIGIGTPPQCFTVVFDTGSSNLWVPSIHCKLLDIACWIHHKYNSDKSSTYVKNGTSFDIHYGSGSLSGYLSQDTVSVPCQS
Sequence of Cathepsin D (P07339 169-412 limits assumed): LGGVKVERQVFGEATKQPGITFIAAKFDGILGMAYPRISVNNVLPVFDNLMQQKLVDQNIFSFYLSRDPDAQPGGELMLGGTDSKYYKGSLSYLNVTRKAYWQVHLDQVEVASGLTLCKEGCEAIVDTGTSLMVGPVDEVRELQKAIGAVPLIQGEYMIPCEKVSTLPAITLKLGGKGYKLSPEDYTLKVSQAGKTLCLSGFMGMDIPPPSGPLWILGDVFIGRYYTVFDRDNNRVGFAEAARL
Sequence of Plasmepsin II (P46925 whole entry): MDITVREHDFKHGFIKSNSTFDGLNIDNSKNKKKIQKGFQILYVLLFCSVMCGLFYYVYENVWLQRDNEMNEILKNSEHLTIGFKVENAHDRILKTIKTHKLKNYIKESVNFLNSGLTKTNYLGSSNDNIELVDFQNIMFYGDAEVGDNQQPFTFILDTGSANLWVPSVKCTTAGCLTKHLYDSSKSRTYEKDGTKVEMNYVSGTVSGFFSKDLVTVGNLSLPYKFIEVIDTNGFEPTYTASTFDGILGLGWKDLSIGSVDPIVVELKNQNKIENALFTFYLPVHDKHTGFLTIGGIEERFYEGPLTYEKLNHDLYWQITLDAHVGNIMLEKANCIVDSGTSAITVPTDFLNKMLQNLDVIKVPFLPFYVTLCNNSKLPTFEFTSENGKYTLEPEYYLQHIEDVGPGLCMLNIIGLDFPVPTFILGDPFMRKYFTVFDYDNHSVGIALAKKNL

Row | IC50 (Plasmodium falciparum [1]) [µM] | IC50 (Plasmepsin II) [µM] | IC50 (Cathepsin D) [µM] | IC50 (Plasmodium falciparum [2]) [µM] | SMILES
1 | ≥ 3 | 20.4 | 21.2 |  | O=C(Cn1c(-c2ccccn2)nc2ccccc21)c1cccc([N+](=O)[O-])c1
2 | 0.7 | 21.2 | 31.9 |  | O=C(Cn1c(-c2ccccn2)nc2ccccc21)c1ccc(Cl)cc1
3 | ≥ 3 | 30.6 | 39.2 |  | O=C(Cn1c(-c2ccccn2)nc2ccccc21)c1ccccc1[N+](=O)[O-]
4 | 3 | 10 | 31.9 |  | O=C(Cn1c(-c2ccccn2)nc2ccccc21)c1ccc(F)cc1
5 | ≥ 3 | 48 | 44.5 |  | O=C(Cn1c(-c2ccccn2)nc2ccccc21)c1ccc(F)cc1F
6 | ≥ 3 | 10 | 39.2 |  | O=C(Cn1c(-c2ccccn2)nc2ccccc21)c1ccccc1
7 | 0.16 | 14.7 | 2 | 0.166 | O=C(Cn1c(-c2ccccn2)nc2ccccc21)c1ccc(-c2ccccc2)cc1
8 | ≤ 3 | 37.7 | 14.2 |  | COc1ccc(C(=O)Cn2c(-c3ccccn3)nc3ccccc32)cc1
9 | ≤ 3 | 34 | 21.2 |  | COc1ccc(OC)c(C(=O)Cn2c(-c3ccccn3)nc3ccccc32)c1

Row | SMILES | IC50 (Plasmodium falciparum [1]) [µM] | IC50 (Plasmepsin II) [µM] | IC50 (Cathepsin D) [µM] | IC50 (Plasmodium falciparum [2]) [µM]
10 | O=C(Cn1c(-c2ccccn2)nc2ccccc21)c1ccc(O)c(O)c1 | ≥ 3 | 19.6 | 28.5 | 
11 | O=C(Cn1c(-c2ccccn2)nc2ccccc21)c1ccc([N+](=O)[O-])cc1 | 2.1 | 30.5 | 17.8 | 
